Measurements published in ChEMBL document CHEMBL1671641, “1,5-benzodiazepines, a novel class of hepatitis C virus polymerase nonnucleoside inhibitors” (Antimicrob Agents Chemother, 2008).

What was measured:
[1] = Inhibition of Dengue virus RNA-dependent RNA polymerase
Procedure, shortened: (§1)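 Each enzyme–compound pair was tested in duplicate over 0.8 to 100 μM, with 100 μM as the highest dose. Each run included a no-inhibitor control, a solvent dilution (0.016 to 2% DMSO) and the relevant reference inhibitor. Percent inhibition at 100 μM was recorded for polymerase γ.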

Hepatitis C virus [2] = test: Inhibition of Hepatitis C virus 1b J4 recombinant NS5B Cdelta 21 RNA dependent RNA polymerase overexpressed in Escherichia coli BL21 (DE3); parameters: species or system Hepatitis C virus subtype 1b
Hepatitis C virus [3] = test: Antiviral activity against Hepatitis C virus 1b infected in human HuH7 cells assessed as inhibition of viral replication after 3 days by luciferase reporter assay; format: functional, organism-based, Hepacivirus hominis, genotype 1b, Huh-7
Procedure, shortened: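 HCV 1b subgenomic luciferase reporter replicon (clone ET) cells, 2,500 per well, were exposed to a nine-point 1/4 dilution series for 3 days. Replication was read as luciferase activity. Values are means ± SD from 2 to 23 independent experiments run in quadruplicate.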

[4] = (§2) Cytotoxicity against LTR-Luc transfected human MT4 cells […] after 3 days by ATPLite assay; format: cell-based
[5] = biological target: T1, DNA polymerase alpha catalytic subunit (Homo sapiens, UniProt P09884); test: Inhibition of human DNA polymerase alpha; procedure, shortened: as §1
T1 sequence (P09884 whole entry): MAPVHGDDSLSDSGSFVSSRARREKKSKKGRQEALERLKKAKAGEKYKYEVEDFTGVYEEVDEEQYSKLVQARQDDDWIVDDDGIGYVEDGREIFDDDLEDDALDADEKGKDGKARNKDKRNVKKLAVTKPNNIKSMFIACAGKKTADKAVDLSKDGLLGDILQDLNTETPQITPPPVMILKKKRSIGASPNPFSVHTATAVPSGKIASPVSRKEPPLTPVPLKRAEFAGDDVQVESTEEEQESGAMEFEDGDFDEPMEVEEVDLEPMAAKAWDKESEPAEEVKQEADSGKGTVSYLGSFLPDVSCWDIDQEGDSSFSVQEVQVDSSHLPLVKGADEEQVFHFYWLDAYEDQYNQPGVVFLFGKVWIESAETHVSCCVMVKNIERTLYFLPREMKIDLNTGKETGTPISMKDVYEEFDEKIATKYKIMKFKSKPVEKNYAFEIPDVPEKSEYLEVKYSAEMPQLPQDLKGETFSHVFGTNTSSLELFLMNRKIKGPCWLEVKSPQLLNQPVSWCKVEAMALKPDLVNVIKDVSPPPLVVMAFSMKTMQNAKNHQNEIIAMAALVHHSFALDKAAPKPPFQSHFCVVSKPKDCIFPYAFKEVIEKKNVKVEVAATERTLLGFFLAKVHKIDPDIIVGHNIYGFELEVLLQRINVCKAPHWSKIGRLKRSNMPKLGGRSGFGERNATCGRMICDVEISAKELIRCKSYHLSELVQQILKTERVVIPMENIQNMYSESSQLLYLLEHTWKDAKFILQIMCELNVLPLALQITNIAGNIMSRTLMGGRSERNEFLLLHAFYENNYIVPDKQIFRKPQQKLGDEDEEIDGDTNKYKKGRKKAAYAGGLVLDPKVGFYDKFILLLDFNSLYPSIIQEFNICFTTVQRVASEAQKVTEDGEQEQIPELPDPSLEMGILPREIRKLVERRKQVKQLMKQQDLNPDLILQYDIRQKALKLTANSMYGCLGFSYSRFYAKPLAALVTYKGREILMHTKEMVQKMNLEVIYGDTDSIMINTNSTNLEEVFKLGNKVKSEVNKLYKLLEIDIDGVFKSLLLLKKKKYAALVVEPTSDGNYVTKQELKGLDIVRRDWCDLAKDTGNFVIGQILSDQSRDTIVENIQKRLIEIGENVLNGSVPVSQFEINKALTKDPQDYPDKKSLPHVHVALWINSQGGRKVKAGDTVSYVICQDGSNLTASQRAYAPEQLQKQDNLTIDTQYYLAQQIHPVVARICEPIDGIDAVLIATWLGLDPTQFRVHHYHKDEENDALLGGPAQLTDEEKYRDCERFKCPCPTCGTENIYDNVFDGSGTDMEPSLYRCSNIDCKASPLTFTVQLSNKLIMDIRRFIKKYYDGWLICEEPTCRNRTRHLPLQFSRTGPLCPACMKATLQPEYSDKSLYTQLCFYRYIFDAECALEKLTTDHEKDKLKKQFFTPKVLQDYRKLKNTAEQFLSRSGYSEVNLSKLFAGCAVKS

[6] = biological target: Human immunodeficiency virus type 1 reverse transcriptase (Human immunodeficiency virus 1, UniProt Q72547); test: Inhibition of Human immunodeficiency virus 1 reverse transcriptase expressed in Escherichia coli by scintillation proximity assay
Procedure, shortened: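 N-terminal His6 HIV-1 RT was expressed in E. coli BL21(DE3), induced overnight at 37°C with 0.4 mM IPTG. The homodimer was purified by Ni-NTA and heparin chromatography. Activity was measured by scintillation proximity assay at 2.5 nM enzyme, with efavirenz as reference inhibitor.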

DNA polymerase beta = DNA polymerase beta (Homo sapiens, UniProt P06746); test: Inhibition of human DNA polymerase beta; procedure, shortened: as §1
[7] = biological target: T2, DNA polymerase subunit gamma-1 (Homo sapiens, UniProt P54098); test: Inhibition of human DNA polymerase gamma; procedure, shortened: as §1
T2 sequence (P54098 whole entry): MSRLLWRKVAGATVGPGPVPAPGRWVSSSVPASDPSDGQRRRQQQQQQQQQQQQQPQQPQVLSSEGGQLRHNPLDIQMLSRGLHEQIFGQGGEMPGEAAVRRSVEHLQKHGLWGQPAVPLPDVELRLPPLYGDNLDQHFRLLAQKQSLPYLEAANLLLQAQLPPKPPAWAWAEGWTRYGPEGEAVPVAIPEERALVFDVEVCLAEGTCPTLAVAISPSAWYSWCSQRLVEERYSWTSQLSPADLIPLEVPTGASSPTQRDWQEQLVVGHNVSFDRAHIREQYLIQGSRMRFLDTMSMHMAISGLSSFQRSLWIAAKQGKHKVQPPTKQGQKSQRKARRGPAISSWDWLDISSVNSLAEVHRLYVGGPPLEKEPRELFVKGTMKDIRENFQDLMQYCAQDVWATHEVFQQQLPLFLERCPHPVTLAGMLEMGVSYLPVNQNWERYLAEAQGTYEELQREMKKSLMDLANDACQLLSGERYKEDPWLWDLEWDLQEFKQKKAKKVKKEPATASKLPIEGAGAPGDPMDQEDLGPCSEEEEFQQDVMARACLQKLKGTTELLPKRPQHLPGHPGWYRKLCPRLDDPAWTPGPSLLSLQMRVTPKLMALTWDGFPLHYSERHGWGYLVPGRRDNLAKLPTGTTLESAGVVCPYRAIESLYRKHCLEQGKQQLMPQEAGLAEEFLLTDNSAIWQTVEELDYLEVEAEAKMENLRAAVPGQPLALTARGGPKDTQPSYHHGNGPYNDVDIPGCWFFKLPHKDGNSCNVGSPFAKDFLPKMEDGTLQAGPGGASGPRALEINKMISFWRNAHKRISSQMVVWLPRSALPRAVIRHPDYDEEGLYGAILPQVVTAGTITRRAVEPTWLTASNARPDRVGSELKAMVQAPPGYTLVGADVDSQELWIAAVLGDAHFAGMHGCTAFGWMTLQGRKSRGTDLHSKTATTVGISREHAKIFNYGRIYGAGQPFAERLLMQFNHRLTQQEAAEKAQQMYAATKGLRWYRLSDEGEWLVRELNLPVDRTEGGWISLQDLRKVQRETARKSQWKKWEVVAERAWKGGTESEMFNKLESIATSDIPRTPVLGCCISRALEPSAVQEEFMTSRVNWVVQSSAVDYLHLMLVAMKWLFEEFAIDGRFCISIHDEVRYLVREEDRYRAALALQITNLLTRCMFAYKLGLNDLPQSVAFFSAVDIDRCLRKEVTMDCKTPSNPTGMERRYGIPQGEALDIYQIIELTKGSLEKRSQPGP

[8] = Cytotoxicity against CMV-Luc transfected human HuH7 cells after 5 days; format: cell-based, Huh-7; details: for CC50: huh-7, 120 h, 120 h
Hepatitis C virus [9] = test: Ratio of EC50 for Hepatitis C virus 796 infected in HuH7 cells to EC50 for Hepatitis C virus 796 harboring NNI C316Y mutant site in NS5B infected in HuH7 cells; format: functional, Hepacivirus hominis, Huh-7
Procedure, shortened: (§3)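 NS5B NNI-site mutations were introduced into the genotype 1b ET subgenomic luciferase replicon by site-directed mutagenesis. RNA was made by in vitro transcription and tested in a transient-replication assay.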

Hepatitis C virus [10] = test: Ratio of EC50 for Hepatitis C virus 796 infected in HuH7 cells to EC50 for Hepatitis C virus 796 harboring NNI Y448A mutant site in NS5B infected in HuH7 cells; format: functional, Hepacivirus hominis, Huh-7; procedure, shortened: as §3
Hepatitis C virus [11] = test: Ratio of EC50 for Hepatitis C virus 796 infected in HuH7 cells to EC50 for Hepatitis C virus 796 harboring NNI M414Q mutant site in NS5B infected in HuH7 cells; format: functional, Hepacivirus hominis, Huh-7; procedure, shortened: as §3
Hepatitis C virus [12] = test: Ratio of EC50 for Hepatitis C virus 796 infected in HuH7 cells to EC50 for Hepatitis C virus 796 harboring NNI M423T mutant site in NS5B infected in HuH7 cells; format: functional, Hepacivirus hominis, Huh-7; procedure, shortened: as §3
Hepatitis C virus [13] = test: Ratio of EC50 for Hepatitis C virus 796 infected in HuH7 cells to EC50 for Hepatitis C virus 796 harboring NNI H95R mutant site in NS5B infected in HuH7 cells; format: functional, Hepacivirus hominis, Huh-7; procedure, shortened: as §3
Hepatitis C virus [14] = test: Ratio of EC50 for Hepatitis C virus 796 infected in HuH7 cells to EC50 for Hepatitis C virus 796 harboring NNI P495L mutant site in NS5B infected in HuH7 cells; format: functional, Hepacivirus hominis, Huh-7; procedure, shortened: as §3
MT4 = test: as §2; format: cell-based; details: mt4, 72 h, 72 h
Hepatitis C virus [15] = test: Inhibition of Hepatitis C virus 1b J4 recombinant NS5B Cdelta 21 RNA dependent RNA polymerase overexpressed in Escherichia coli BL21 (DE3) by RdRp primer-dependent transcription assay; parameters: species or system Hepatitis C virus subtype 1b
Hepatitis C virus [16] = test: Inhibition of Hepatitis C virus 1b J4 recombinant NS5B Cdelta 21 RNA dependent RNA polymerase overexpressed in Escherichia coli BL21 (DE3) assessed as [alpha-33P]UTP incorporation by RdRp primer-independent transcription assay; parameters: species or system Hepatitis C virus subtype 1b
Procedure, shortened: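 De novo (primer-independent) RdRp assay: 190 nM NS5BΔ21 (1b J4) with 86 nM HCV 3′ UTR template RNA, 0.5 mM each ATP/GTP/CTP, 10 μM UTP plus [α-³³P]UTP, in 20 mM Tris-HCl pH 7.5, 1 mM DTT, 5 mM MgCl₂, 20 mM NaCl. Incubated 2 h at room temperature, stopped with EDTA/tRNA, TCA-precipitated on filters, and scintillation-counted. Quadruplicate.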

Row | Compound | EC50 (Hepatitis C virus [3]; huh-7) | CC50 (MT4) | IC50 (Hepatitis C virus [15]) | IC50 (Hepatitis C virus [16]) | CC50 [8] | further results
1 | COc1ccc(C2C3=C(CC(C)(C)CC3=O)Nc3ccccc3N2C(C)=O)cc1OCc1ccccc1 (stereo not drawn) | – | – | – | – | – | IC50 [1]: > 100 µM; IC50 (Hepatitis C virus [2]): 7.9 µM; EC50 (Hepatitis C virus [3]; Hepatitis C virus, genotype 1b, Huh-7, 72 h): 12.3 µM; CC50 at 72 h [4]: 32 µM; IC50 [5]: > 100 µM; IC50 [6]: > 32 µM; IC50 (DNA polymerase beta): > 100 µM; IC50 [7]: > 100 µM; CC50 at 120 h ([8]; CMV-Luc transfected HuH7 cells): 32 µM
2 | CC(C)N(c1cc(-c2ccccc2)sc1C(=O)O)C(=O)[C@H]1CC[C@H](C)CC1 | – | – | – | – | – | fold change (FC) (Hepatitis C virus [9]): 10; fold change (FC) (Hepatitis C virus [10]): 10; fold change (FC) (Hepatitis C virus [11]): 10; fold change (FC) (Hepatitis C virus [12]): 10; fold change (FC) (Hepatitis C virus [13]): 10; fold change (FC) (Hepatitis C virus [14]): 10
3 | CC(=O)N1c2ccccc2NC2=C(C(=O)CC(C)(C)C2)C1c1ccc(OCc2ccccc2)cc1 (single isomer, unassigned; 3a) | 15.3 µM | 22.2 µM | 1 µM | 0.54 µM | 19.2 µM | –
4 | CC(=O)N1c2ccccc2NC2=C(C(=O)CC(C)(C)C2)C1c1ccc(OCc2ccccc2)cc1 (single isomer, unassigned; 3b) | 2 µM | 18.3 µM | 86.7 µM | 79.1 µM | 19.7 µM | –
5 | CC(=O)N1c2ccccc2NC2=C(C(=O)CC(C)(C)C2)C1c1ccc(OCc2ccccc2)c(Cl)c1 (single isomer, unassigned; 4b) | 0.6 µM | 12.9 µM | 35.9 µM | > 32 µM | 21.2 µM | –
6 | CC(=O)N1c2ccccc2NC2=C(C(=O)CC(C)(C)C2)C1c1ccc(OCc2ccccc2)cc1Cl (single isomer, unassigned; 5a) | 9.3 µM | 19.5 µM | 0.33 µM | – | 49 µM | –
7 | CC(=O)N1c2ccccc2NC2=C(C(=O)CC(C)(C)C2)C1c1ccc(OCc2ccccc2)cc1Cl (single isomer, unassigned; 5b) | 3.9 µM | 17.3 µM | 83.1 µM | – | 53.7 µM | –
